In ChEMBL document CHEMBL1124544, “Structure-activity relationship of antiestrogens: a study using triarylbutenone, benzofuran, and triarylfuran analogues as models for triarylethylenes and triarylpropenones” (1989):
Active and inactive are the calls of the source. The rule behind the calls is not given here.

How the values were obtained:
[1] = molecular target: T1, Estrogen receptor (Rattus norvegicus) (UniProt P06211+Q62986); assay: Relative binding against estrogen receptor of rat uterine cytosol by [2-4-3H] estradiol.; format: protein assay
Summary of the method: (§1)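 Uterine cytosol (1 uterine equiv/mL) from immature rats primed s.c. with 1 μg E₂ for 3 days, incubated 18 h at 4 °C with [³H]E₂ (5 × 10⁻⁹ M) and test compound (10⁻⁴–10⁻⁹ M) in triplicate. Medium was Tris-HCl/EDTA/azide buffer, pH 7.4, with 7% DMF. Free ligand removed with charcoal-dextran for 20 min before scintillation counting. Results expressed relative to E₂ = 100, mean ± SD of ≥3 determinations.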

[2] = test system: Rattus norvegicus; assay: Estrogenicity in rats following 3 x 1 mg s.c. over 72h.; format: functional
Summary of the method: (§2)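 Immature Sprague-Dawley female rats, 21–23 days old, seven to nine per group, injected s.c. on 3 consecutive days with test compound suspended in 0.2 mL propylene glycol–saline (1:1 v/v). Vehicle-only controls. Autopsy 24 h after the final dose, uterine wet weight recorded. Agonist activity computed as (C₀ − V)(100)/(E − V), with E the E₂-alone mean.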

[3] = test system: Rattus norvegicus; assay: Inhibition of E2 effects in rats by 1 mg s.c.; format: functional
Summary of the method: (§3)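 Immature female Sprague-Dawley rats (21–23 days), groups of seven to nine, given test compound suspended in 0.2 mL propylene glycol–saline (1:1 v/v) s.c. daily for 3 consecutive days, plus 1 μg E₂ per animal at a separate site. Controls got E₂ plus vehicle. Uterine wet weight taken at autopsy 24 h after the last injection. Inhibition computed as (E − C₁)(100)/(E − V).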

[4] = test system: Rattus norvegicus; assay: Anti-uterotrophic effects in rats following 3 x 1 mg s.c. over 72h.; format: functional; summary of the method: as §3
[5] = test system: Rattus norvegicus; assay: Uterotrophic effects in rats following 3 x 1 mg s.c. over 72h.; format: functional, Uterus; summary of the method: as §2
[6] = test system: Rattus norvegicus; assay: Estrogenicity in rats following 3 x 0.1 mg s.c. over 72h.; format: functional; summary of the method: as §2
[7] = test system: Rattus norvegicus; assay: Uterotrophic effects in rats following 3 x 0.1 mg s.c. over 72h.; format: functional, Uterus; summary of the method: as §2
[8] = test system: Rattus norvegicus; assay: Anti-uterotrophic effects in rats following 3 x 0.1 mg s.c. over 72h.; format: functional; summary of the method: as §3
[9] = test system: Rattus norvegicus; assay: Inhibition of E2 effects in rats by 0.1 mg s.c.; format: functional; summary of the method: as §3
[10] = molecular target: T1, Estrogen receptor (Rattus norvegicus); assay: Relative binding affinity against estrogen receptor of rat uterine cytosol by [2-4-3H] estradiol; No detectable affinity at 100 uM.; summary of the method: as §1

Row | Structure (SMILES) | RBA [1] [%] | Estrogenic effect [2] [%] | Inhibition [3] [%] | Uterine weight [4] [mg] | Uterine weight [5] [mg] | Estrogenic effect [6] [%] | Uterine weight [7] [mg] | Uterine weight [8] [mg] | Inhibition [9] [%] | RBA [10]
1 | COc1ccc2c(-c3ccc(O)cc3)c(-c3ccccc3)oc2c1 | 0.01 |  |  |  |  |  |  |  |  | 
2 | O=C(c1ccc(O)cc1)c1oc2cc(O)ccc2c1-c1ccc(O)cc1 | 2.7 | 31 | 23 | 48.3 | 26.3 |  |  |  |  | 
3 | O=C(c1ccc(O)cc1)c1c(-c2ccccc2)oc2cc(O)ccc12 | 2.1 | 25 | 37 | 38 | 22.4 |  |  |  |  | 
4 | C/C(=C(\C(=O)c1ccc(OCCN2CCCC2)cc1)c1ccccc1)c1ccccc1 | 0.24 |  |  |  |  | 0 | 18 | 46.6 | 16 | 
5 | COc1ccc(-c2c(-c3ccccc3)oc3cc(O)ccc23)cc1 | 0.01 |  |  |  |  |  |  |  |  | 
6 | C/C(=C(/C(=O)c1ccc(OCCN2CCCC2)cc1)c1ccccc1)c1ccccc1 | 0.008 |  |  |  |  | 38 | 30.6 | 43.1 | 26 | 
7 | O=C(c1ccccc1)c1c(-c2ccc(O)cc2)oc2ccccc12 | 0.12 | 0 | 0 | 47.4 | 13.7 |  |  |  |  | 
8 | Cl.O=C(c1ccccc1)c1c(-c2ccc(OCCN3CCCC3)cc2)oc2ccccc12 | 0.3 | 38 | 58 | 29.6 | 27.7 |  |  |  |  | 
9 | Oc1ccc(-c2c(-c3ccccc3)oc3cc(O)ccc23)cc1 | 1.6 | 0 | 0 | 46.5 | 14.6 |  |  |  |  | 
10 | c1ccc(-c2occ(-c3ccc(OCCN4CCCC4)cc3)c2-c2ccccc2)cc1 |  |  |  |  |  | 61 | 35.6 | 52.1 | 0 | inactive
11 | O=C(c1ccc(O)cc1)c1c(-c2ccc(O)cc2)oc2ccccc12 | 1.7 | 0 | 0 | 59.3 | 13.1 |  |  |  |  | 
12 | O=C(/C(=C/c1ccccc1)c1ccccc1)c1ccc(O)cc1 | 1.8 |  |  |  |  | 68 | 49.4 | 78.1 | 0 | 
13 | C/C(=C(/C(=O)c1ccc(O)cc1)c1ccccc1)c1ccccc1 | 3.6 |  |  |  |  | 83 | 46.4 | 44.7 | 21 | 
14 | Oc1ccc(-c2coc(-c3ccccc3)c2-c2ccccc2)cc1 | 3 |  |  |  |  | 100 | 48.9 | 57.6 | 0 | 
15 | c1ccc(-c2coc(-c3ccccc3)c2-c2ccc(OCCN3CCCC3)cc2)cc1 | 0.84 |  |  |  |  | 31 | 26.4 | 53.9 | 0 | 
16 | COc1ccc2c(-c3ccc(OCCN4CCCC4)cc3)c(-c3ccccc3)oc2c1 | 0.01 | 57 | 0 | 61.4 | 35.4 |  |  |  |  | 
17 | O=C(c1ccc(O)cc1)c1c(-c2ccccc2)oc2ccccc12 | 5.3 | 10 | 0 | 50.7 | 16.3 |  |  |  |  | 
18 | O=C(c1ccc(OCCN2CCCC2)cc1)c1c(-c2ccccc2)oc2ccccc12 | 0.01 | 0 | 0 | 56.1 | 16.7 |  |  |  |  | 
19 | Oc1ccc(-c2c(-c3ccccc3)coc2-c2ccccc2)cc1 | 4.5 |  |  |  |  | 0 | 16.7 | 42.8 | 0 | 
20 | O=C(c1ccccc1)c1c(-c2ccc(O)cc2)oc2cc(O)ccc12 | 0.72 | 35 | 0 | 43.2 | 26.6 |  |  |  |  | 
21 | O=C(/C(=C\c1ccccc1)c1ccccc1)c1ccc(O)cc1 | 0.06 |  |  |  |  | 33 | 22.2 | 70.4 | 0 | 
22 | C/C(=C(\C(=O)c1ccc(O)cc1)c1ccccc1)c1ccccc1 | 0.54 |  |  |  |  | 0 | 19.8 | 47.3 | 14 | 
23 | Oc1ccc(-c2oc3cc(O)ccc3c2-c2ccc(O)cc2)cc1 | 7.8 | 22 | 30 | 39.6 | 21.2 |  |  |  |  | 
